From ChEMBL document CHEMBL1821564, “3-Acetyl-2,5-diaryl-2,3-dihydro-1,3,4-oxadiazoles: a new scaffold for the selective inhibition of monoamine oxidase B” (J Med Chem, 2011)

Tests used:
[1] = target: T1, Amine oxidase [flavin-containing] B (Homo sapiens, UniProt P27338); test: Inhibition of human recombinant MAO-B expressed in BTI-TN-5B1-4 insect cells at 100 uM using p-tyramine substrate by Amplex Red MAO assay; details: bti-tn-5b1-4, 100 µM
T1 sequence (P27338 whole entry): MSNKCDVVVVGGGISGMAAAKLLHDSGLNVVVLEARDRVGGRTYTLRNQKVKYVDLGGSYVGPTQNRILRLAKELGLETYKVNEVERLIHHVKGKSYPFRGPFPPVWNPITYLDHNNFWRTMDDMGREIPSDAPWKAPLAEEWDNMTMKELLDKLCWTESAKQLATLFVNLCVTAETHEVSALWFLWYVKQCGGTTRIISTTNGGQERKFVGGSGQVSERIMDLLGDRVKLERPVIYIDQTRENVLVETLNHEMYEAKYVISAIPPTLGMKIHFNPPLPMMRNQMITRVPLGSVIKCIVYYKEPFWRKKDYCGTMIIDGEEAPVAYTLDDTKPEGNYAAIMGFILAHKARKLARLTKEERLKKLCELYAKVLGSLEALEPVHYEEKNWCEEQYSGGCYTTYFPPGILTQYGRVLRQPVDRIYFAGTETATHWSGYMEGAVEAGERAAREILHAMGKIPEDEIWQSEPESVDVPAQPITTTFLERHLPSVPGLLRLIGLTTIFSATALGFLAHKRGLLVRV
Outline: (§1)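 Microsomal hMAO-A or hMAO-B from baculovirus-infected BTI-TN-5B1-4 insect cells, with p-tyramine substrate. H2O2 production was read with the Amplex Red reagent. Highest concentration tested was 100 μM, limited by precipitation. Compounds were checked for no direct reaction with Amplex Red. IC50 is the mean ± SEM of five experiments.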

[2] = target: T2, Amine oxidase [flavin-containing] A (Homo sapiens, UniProt P21397); test: Inhibition of human recombinant MAO-A activity expressed in BTI-TN-5B1-4 insect cells at 100 uM using p-tyramine substrate by Amplex Red MAO assay; details: bti-tn-5b1-4, 100 µM; outline: as §1
T2 sequence (P21397 whole entry): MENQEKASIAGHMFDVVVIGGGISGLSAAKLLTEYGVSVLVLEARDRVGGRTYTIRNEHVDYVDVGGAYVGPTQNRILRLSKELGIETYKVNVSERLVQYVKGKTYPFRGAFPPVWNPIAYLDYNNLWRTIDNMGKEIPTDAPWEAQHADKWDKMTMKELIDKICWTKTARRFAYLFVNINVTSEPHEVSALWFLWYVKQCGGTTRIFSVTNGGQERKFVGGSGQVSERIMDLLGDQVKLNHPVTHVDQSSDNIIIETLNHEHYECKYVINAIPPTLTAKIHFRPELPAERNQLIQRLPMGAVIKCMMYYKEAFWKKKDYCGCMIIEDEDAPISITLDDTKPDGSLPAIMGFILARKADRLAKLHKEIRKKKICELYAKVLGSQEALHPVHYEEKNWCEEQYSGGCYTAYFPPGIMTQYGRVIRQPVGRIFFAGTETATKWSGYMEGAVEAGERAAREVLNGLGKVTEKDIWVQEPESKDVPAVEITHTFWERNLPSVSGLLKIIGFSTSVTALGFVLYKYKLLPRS

[3] = target: T1, Amine oxidase [flavin-containing] B; test: Inhibition of human recombinant MAO-B expressed in BTI-TN-5B1-4 insect cells using p-tyramine substrate by Amplex Red MAO assay; outline: as §1
[4] = species: Homo sapiens; test: Selectivity index, ratio of IC50 for human recombinant MAO-A to IC50 for human recombinant MAO-B

inhibition (INH) [1] | inhibition (INH) [2] | IC50 ([3]; bti-tn-5b1-4) | Ratio IC50 [4] | IC50 [3] | Compound
Not Active | Not Active |  |  |  | CC(=O)N1N=C(c2ccc(C)cc2)OC1c1ccc(Cl)cc1 (stereo not given)
Not Active | Not Active |  |  |  | COc1ccc(C2OC(c3ccncc3)=NN2C(C)=O)cc1 (stereo not given)
Not Active | Not Active |  |  |  | CC(=O)N1N=C(c2ccccc2)OC1c1ccc([N+](=O)[O-])cc1 (stereo not given)
Not Active | Not Active |  |  |  | CC(=O)N1N=C(c2ccccc2)OC1c1ccc(N(C)C)cc1 (stereo not given)
Not Active | Not Active |  |  |  | CC(=O)N1N=C(c2ccc(C)cc2)OC1c1ccccc1 (stereo not given)
 |  | 0.221 µM |  |  | CC(=O)N1N=C(c2ccc(Br)cc2)OC1c1ccc(Cl)cc1 (racemic) [listing 1 of 2 here]
Not Active | Not Active |  |  |  | CC(=O)N1N=C(c2ccc(C)cc2)OC1c1ccc(N(C)C)cc1 (stereo not given)
Not Active | Not Active |  |  |  | CC(=O)N1N=C(c2ccncc2)OC1c1ccc(Cl)cc1Cl (stereo not given)
 | Not Active |  | > 12 | 8.46 µM | CC(=O)N1N=C(c2ccccc2)O[C@@H]1c1ccc(C)cc1
 | Not Active |  | > 19 | 5.16 µM | COc1ccc(C2OC(c3ccccc3)=NN2C(C)=O)cc1 (stereo not given)
 | Not Active |  |  | 0.115 µM | CC(=O)N1N=C(c2ccc(Cl)cc2)OC1c1ccc(Cl)cc1 (stereo in doubt; 4p) [listing 1 of 2 here]
Not Active | Not Active |  |  |  | CC(=O)N1N=C(c2ccccc2)OC1c1ccccc1 (stereo not given)
 | Not Active |  | > 2.14 | 46.8 µM | CC(=O)N1N=C(c2ccncc2)OC1c1ccc(N(C)C)cc1 (stereo not given)
 | Not Active |  | > 1210 | 0.0825 µM | CC(=O)N1N=C(c2ccc(Br)cc2)O[C@@H]1c1ccc(Cl)cc1
Not Active | Not Active |  |  |  | CC(=O)N1N=C(c2ccc(Br)cc2)O[C@H]1c1ccc(Cl)cc1
 |  | 0.115 µM |  |  | CC(=O)N1N=C(c2ccc(Cl)cc2)OC1c1ccc(Cl)cc1 (racemic) [listing 1 of 2 here]
Not Active | Not Active |  |  |  | COc1ccc(C2=NN(C(C)=O)C(c3ccc(Cl)cc3)O2)cc1 (stereo not given)
 |  | 19.4 µM |  |  | CC(=O)N1N=C(c2ccccc2)OC1c1ccc(C)cc1 (racemic) [listing 1 of 2 here]
 | Not Active |  | > 10 | 9.53 µM | CC(=O)N1N=C(c2ccccc2)OC1c1ccc(F)cc1 (stereo not given)
Not Active | Not Active |  |  |  | COc1ccc(C2OC(c3ccncc3)=NN2C(C)=O)cc1OC (stereo not given)

inhibition (INH) [1] | inhibition (INH) [2] | IC50 ([3]; bti-tn-5b1-4) | Ratio IC50 [4] | IC50 [3] | Compound
 |  |  | > 867 |  | CC(=O)N1N=C(c2ccc(Cl)cc2)OC1c1ccc(Cl)cc1 (racemic) [listing 2 of 2 here]
 | Not Active |  |  | 19.4 µM | CC(=O)N1N=C(c2ccccc2)OC1c1ccc(C)cc1 (stereo in doubt; 4y) [listing 1 of 2 here]
Not Active | Not Active |  |  |  | CC(=O)N1N=C(c2ccc(C)cc2)OC1c1ccc(Cl)cc1Cl (stereo not given)
 | Not Active |  | > 994 | 0.101 µM | CC(=O)N1N=C(c2ccc(Cl)cc2)O[C@@H]1c1ccc(Cl)cc1
Not Active | Not Active |  |  |  | COc1ccc(C2OC(c3ccc(C)cc3)=NN2C(C)=O)cc1OC (stereo not given)
Not Active | Not Active |  |  |  | CC(=O)N1N=C(c2ccccc2)OC1c1ccc(Cl)cc1 (stereo not given)
Not Active | Not Active |  |  |  | CC(=O)N1N=C(c2ccncc2)OC1c1ccccc1 (stereo not given)
 | Not Active |  | > 822 | 0.122 µM | CC(=O)N1N=C(c2ccc([N+](=O)[O-])cc2)OC1c1ccc(Cl)cc1 (stereo not given)
Not Active | Not Active |  |  |  | CC(=O)N1N=C(c2ccc(Cl)cc2)O[C@H]1c1ccc(Cl)cc1
 | Not Active |  | > 1.5 | 66.6 µM | CC(=O)N1N=C(c2ccc(C)cc2)OC1c1ccc(C)cc1 (stereo not given)
 |  |  | > 5.2 |  | CC(=O)N1N=C(c2ccccc2)OC1c1ccc(C)cc1 (racemic) [listing 2 of 2 here]
 |  |  | > 5.2 |  | CC(=O)N1N=C(c2ccccc2)OC1c1ccc(C)cc1 (stereo in doubt; 4y) [listing 2 of 2 here]
Not Active | Not Active |  |  |  | CC(=O)N1N=C(c2ccccc2)O[C@H]1c1ccc(C)cc1
 |  |  | > 453 |  | CC(=O)N1N=C(c2ccc(Br)cc2)OC1c1ccc(Cl)cc1 (stereo in doubt; 4s) [listing 1 of 2 here]
Not Active | Not Active |  |  |  | CC(=O)N1N=C(c2ccncc2)OC1c1ccc(C)cc1 (stereo not given)
 | Not Active |  | > 1.34 | 74.7 µM | COc1ccc(C2OC(c3ccc(C)cc3)=NN2C(C)=O)cc1 (stereo not given)
 |  |  | > 453 |  | CC(=O)N1N=C(c2ccc(Br)cc2)OC1c1ccc(Cl)cc1 (racemic) [listing 2 of 2 here]
 |  |  | > 867 |  | CC(=O)N1N=C(c2ccc(Cl)cc2)OC1c1ccc(Cl)cc1 (stereo in doubt; 4p) [listing 2 of 2 here]
Not Active | Not Active |  |  |  | CC(=O)N1N=C(c2ccncc2)OC1c1ccc(Cl)cc1 (stereo not given)
 | Not Active |  |  | 0.221 µM | CC(=O)N1N=C(c2ccc(Br)cc2)OC1c1ccc(Cl)cc1 (stereo in doubt; 4s) [listing 2 of 2 here]
